Assay results gathered from unrelated publications.
Protocols differ between the studies behind these lines.
ALK: ALK tyrosine kinase receptor (ALK, Homo sapiens, UniProt Q9UM73)
ALK L1196M: ALK tyrosine kinase receptor (ALK, Homo sapiens, UniProt Q9UM73, L1196M)
ALK C1156Y: ALK tyrosine kinase receptor (ALK, Homo sapiens, UniProt Q9UM73, C1156Y)

| SMILES | target | effect on | technique | tested at | remaining binding [%] |
| --- | --- | --- | --- | --- | --- |
| Cc1noc([C@H]2C[C@@H](c3ccc(C(F)(F)F)cc3)CN(C(=O)N3CCS(=O)(=O)C3)C2)n1 | ALK | cell-free assay | competition with immobilised ligand | 1 µM | 100 |
| Cc1cnn2ncc(-c3ccnc(N(C)C)n3)c2c1 | ALK | binding | – | 1 µM | 92 |
| COc1ncc2cc3ccccc3nc2c1C#N | ALK L1196M | cell-free assay | competition with immobilised ligand | 5 µM | 94 |
| C[C@@H](c1ccc(-n2cnc3c(N)ncnc32)cc1)N1CCc2nn(C)c(Cc3ccccc3)c2C1=O | ALK C1156Y | binding | competition with immobilised ligand | 0.1 µM | 57 |
| CC(=O)N1CCC(c2ccc(C(=O)NC3=NCCN3)cc2C(F)(F)F)CC1 | ALK C1156Y | cell-free assay | competition with immobilised ligand | 1 µM | 100 |
| CN(CCCC(F)(F)F)c1nccc(-c2cnn3ncccc23)n1 | ALK | binding | – | 1 µM | 97 |
| c1cncc(-c2cccc(Nc3nccc(NC4CCCCC4)n3)c2)c1 | ALK C1156Y | binding | competition with immobilised ligand | 10 µM | 37 |
| N[C@@H]1CCN(c2nccc(-c3cnn4ncccc34)n2)C1 | ALK | binding | – | 1 µM | 97 |
| O=C(c1ccc(Nc2nccc(-c3cc4ccccc4s3)n2)cc1)N1CCC(N2CCCC2)CC1 | ALK C1156Y | binding | competition with immobilised ligand | 1 µM | 77 |
| C=CC(=O)N1CCC(C(=O)NCC(=O)N2CCN(c3nc(-c4cnc(N)nc4C(F)F)nc(N4CCOCC4)n3)CC2)CC1 | ALK L1196M | binding | competition with immobilised ligand | 1 µM | 79 |
| COCCOc1nc(-c2ccc(Cl)nc2)nc2c1CN(C(=O)c1ncn3ccccc13)CC2 | ALK L1196M | cell-free assay | competition with immobilised ligand | 0.1 µM | 100 |
| C[C@@H]1CCN(c2nccc(-c3cnn4ncccc34)n2)C1 | ALK L1196M | binding | – | 1 µM | 100 |
| CCCCN(CCCC)C(=O)CN1C[C@@H](c2cc(OC)c3c(c2)OCO3)[C@H](C(=O)O)[C@H]1CC(C)(C)CCC | ALK C1156Y | cell-free assay | competition with immobilised ligand | 1 µM | 95.4 |
| O=C(NCC1CCOCC1)c1n[nH]cc1NC(=O)c1c(F)cccc1F | ALK | binding | competition with immobilised ligand | 1 µM | 93 |
| Nc1c(C(=O)NCc2ccc(C(=O)NCCCC3CCCCC3)cc2)cnn1-c1ccccc1 | ALK | cell-free assay | competition with immobilised ligand | 0.1 µM | 100 |
| CNC(=O)[C@@H]1CC[C@@H](n2c(-c3ccc4cnccc4c3)nc3ccc(C(=O)NCc4cccc(C(N)=O)c4)cc32)C1 | ALK L1196M | binding | competition with immobilised ligand | 1 µM | 100 |
| Cc1c(NC(=O)c2cc(C(N)=O)nc3cc(F)ccc23)c(C(F)(F)F)nn1Cc1ccc(C(C)(C)C)cc1 | ALK | cell-free assay | competition with immobilised ligand | 1 µM | 96 |
| Cc1cnc(Nc2ccc(C(=O)N3CCC(N4CCCC4)CC3)cc2)nc1-c1cc2ccccc2s1 | ALK C1156Y | binding | competition with immobilised ligand | 1 µM | 34 |
| F[C@@H]1CCN(c2nccc(-c3cnn4ncccc34)n2)C1 | ALK | binding | – | 1 µM | 100 |
